# Article PMC3145007 (Journal of the American Chemical Society, 2011)
# “Also recorded” adds a separate entry of the source.
# Experiments:
# [1] = molecular target: T1, PREPL (Mus musculus, UniProt Q8C167); assay: gel-based ABPP IC50 determination with recombinant PREPL and FP-Rh; format: biochemical
# [2] = molecular target: T1, PREPL; assay: competitive gel-based ABPP in PREPL-spiked mouse brain proteome; format: biochemical; conditions: 50 μM inhibitor, brain proteome 1 mg/mL spiked with 40 nM PREPL, FP-Rh
# How it was run: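 Brain proteome diluted to 1 mg/mL in PBS pH 7.4 and spiked with recombinant His-tagged mouse PREPL (E. coli-expressed, Ni-IMAC purified), with Pluronic at 0.01% final. Test compound or DMSO preincubated 30 min at room temperature. FP-Rh at 0.5 μM final for 15 min, then SDS-loading-buffer quench. Samples run on 10% SDS-PAGE, scanned in-gel for fluorescence, and PREPL bands quantified for labeling extent.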
# [3] = in vivo distribution of PREPL inhibitor to brain by LC-MS/MS; conditions: mouse, 1 mg/kg intraperitoneal, 30 minutes, brain extract, MRM
# [4] = molecular target: PEP (Mus musculus, UniProt Q9QUR6); assay: PEP selectivity assay; format: biochemical; conditions: 20 μM inhibitor; >20% reduction in PEP activity = cross-reactive
# Sequence of PEP (Q9QUR6 whole entry): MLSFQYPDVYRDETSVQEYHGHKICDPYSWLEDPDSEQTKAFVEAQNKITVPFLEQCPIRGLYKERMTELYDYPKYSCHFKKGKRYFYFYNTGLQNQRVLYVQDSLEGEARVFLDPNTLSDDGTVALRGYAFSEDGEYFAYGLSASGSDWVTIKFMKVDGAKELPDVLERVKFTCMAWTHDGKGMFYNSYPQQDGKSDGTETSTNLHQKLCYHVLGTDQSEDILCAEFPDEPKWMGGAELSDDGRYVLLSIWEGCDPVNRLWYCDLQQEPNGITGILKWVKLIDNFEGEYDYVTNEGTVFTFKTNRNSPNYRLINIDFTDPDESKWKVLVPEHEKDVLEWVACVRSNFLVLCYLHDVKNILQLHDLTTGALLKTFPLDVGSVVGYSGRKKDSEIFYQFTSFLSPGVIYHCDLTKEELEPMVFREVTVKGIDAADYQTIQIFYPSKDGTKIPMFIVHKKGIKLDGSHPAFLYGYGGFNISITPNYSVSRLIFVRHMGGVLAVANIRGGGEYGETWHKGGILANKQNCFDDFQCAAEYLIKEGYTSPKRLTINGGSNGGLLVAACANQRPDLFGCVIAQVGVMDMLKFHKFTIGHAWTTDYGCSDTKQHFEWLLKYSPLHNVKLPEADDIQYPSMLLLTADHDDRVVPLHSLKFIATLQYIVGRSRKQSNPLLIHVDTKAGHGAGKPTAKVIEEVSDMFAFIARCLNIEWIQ
# [5] = molecular target: T1, PREPL; assay: MUGB; format: biochemical
# [6] = molecular target: T1, PREPL; assay: in situ ABPP assay in PREPL-transfected Neuro2A cells; format: cell-based; conditions: 50 μM inhibitor in media
# How it was run: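 Neuro2A cells plated at 1.5 × 10^6 per well and transfected next day with mouse PREPL plasmid by lipofection. Two days later, medium replaced with medium containing test compound for 1.5 h. Cell-permeable FP-alkyne then added (10 μM final) for 1 h. Cells PBS-washed, scraped, lysed by 7 freeze-thaw cycles and spun at 20,000 x g. Lysate at 4 mg/ml clicked with rhodamine-azide/TCEP/ligand/CuSO4 for 1 h, then resolved by SDS-PAGE.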
# T1 sequence (Q8C167 88-725): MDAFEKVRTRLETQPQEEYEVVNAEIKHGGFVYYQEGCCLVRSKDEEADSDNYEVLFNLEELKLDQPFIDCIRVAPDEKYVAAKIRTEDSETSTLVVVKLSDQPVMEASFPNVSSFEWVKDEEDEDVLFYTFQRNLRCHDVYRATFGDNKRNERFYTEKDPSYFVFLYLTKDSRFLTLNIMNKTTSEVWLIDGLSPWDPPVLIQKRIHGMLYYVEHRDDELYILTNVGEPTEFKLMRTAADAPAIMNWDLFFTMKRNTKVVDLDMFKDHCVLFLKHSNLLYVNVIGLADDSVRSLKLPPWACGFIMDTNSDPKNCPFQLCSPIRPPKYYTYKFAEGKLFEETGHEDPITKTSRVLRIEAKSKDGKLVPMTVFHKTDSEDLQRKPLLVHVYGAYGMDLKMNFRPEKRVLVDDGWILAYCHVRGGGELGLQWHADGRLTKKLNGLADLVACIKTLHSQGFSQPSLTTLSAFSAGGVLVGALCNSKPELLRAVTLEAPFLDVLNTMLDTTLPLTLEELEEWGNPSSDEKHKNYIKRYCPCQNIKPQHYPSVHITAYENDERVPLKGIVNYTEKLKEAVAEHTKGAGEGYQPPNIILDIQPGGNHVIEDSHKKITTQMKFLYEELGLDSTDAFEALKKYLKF
smiles,measurement,setting,value
"CC(C)Cc1[nH]c(=O)c(C#N)c2c1CCC2 [compound 8, 1-isobutyl-3-oxo-3,5,6,7-tetrahydro-2H-cyclopenta[c]pyridine-4-carbonitrile]",IC50,[1],3 to 12 µM
same,inhibition of PREPL in complex (brain) proteome,[2],able to inhibit PREPL in a complex proteome; also recorded: most potent carbonitrile inhibitor in the brain proteome ABPP assay; also recorded: selectively inhibit PREPL in brain proteomes
same,presence in brain / crossing of blood-brain barrier,[3],strong signal; also recorded: able to cross the blood-brain barrier
same,crossreactivity against PEP,[4],non-crossreactive
same,inhibition of MUGB breakdown by PREPL,[5],inhibited breakdown of MUGB by PREPL
same,inhibition of PREPL in cells (in situ),[6],able to cross the cell membrane and inhibit PREPL intracellularly; also recorded: lighter band on the gel
